Source: ChEMBL document CHEMBL2093137, “WHO-TDR NTD Screening”
In brackets after ≈: the same amount, converted by molar mass.

Key:
Plasmodium falciparum K1 = experiment: WHO-TDR: Malaria; assay type: functional, organism-based, Homo sapiens; conditions: Erythrocyte
Method in brief: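 Following previously published standard procedures, with a reference drug serving as positive control, compounds were tested on the Plasmodium falciparum K1 strain inside human red blood cells. The 10,000-compound diverse set came from Life Chemicals after filtering for drug-likeness and reactive groups. Potency against the parasite appears as IC50.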

[1] = WHO-TDR: Cytotoxicity; assay type: toxicity, cell-based; conditions: human, MRC5 cells
Schistosoma mansoni = experiment: WHO-TDR: Schistosomiasis; assay type: functional; parameters: concentration or dose not given beside the values
Method in brief: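 Whole-organism screen of a 10,000-compound diverse library from Life Chemicals, filtered for drug-likeness and reactive groups, against larval and/or adult worms of Schistosoma mansoni Puerto Rican strain. The assay followed previously published standard procedures, with a reference drug as positive control. Activity is reported as percent inhibition and as IC50.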

[2] = tested on: Trypanosoma brucei brucei; experiment: WHO-TDR: Human African Trypanosomiasis (HAT); assay type: functional, organism-based; conditions: Squib-427
Method in brief: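 Bloodstream forms of the Trypanosoma brucei Squib 427 strain were tested in a whole-organism screen with a diverse library from Life Chemicals of 10,000 compounds. Before screening, the library was filtered for drug-likeness and for reactive groups. The assay used previously published standard procedures and included reference drugs as positive controls. Potency against the parasite is expressed as IC50.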

Brugia malayi = experiment: WHO-TDR: Lymphatic Filariasis; assay type: functional; parameters: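 tested at 10 µM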
Method in brief: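 Whole-organism screen of a 10,000-compound diverse library from Life Chemicals, filtered for drug-likeness and reactive groups, against Brugia malayi microfilariae. The assay followed previously published standard procedures, with reference drugs as positive controls. Activity is reported as percent inhibition and as IC50.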

Leishmania infantum = experiment: WHO-TDR: Leishmaniasis; assay type: functional, organism-based, Mus musculus; conditions: Macrophage
Method in brief: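 Following previously published standard procedures, a whole-organism screen was run on Leishmania infantum MHOM/MA(BE)/67 amastigotes within murine peritoneal macrophages, with a reference drug as positive control. The 10,000 compounds tested formed a diverse Life Chemicals library filtered for drug-likeness and reactive groups. Potency against the parasite is reported as IC50.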

Trypanosoma cruzi = experiment: WHO-TDR: Chagas disease; assay type: functional, organism-based, Homo sapiens; conditions: MRC5
Method in brief: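 Intracellular amastigotes of the Trypanosoma cruzi Tulahuen CL2 beta-galactosidase strain, grown in MRC-5SV2 human lung fibroblast host cells, were tested in a whole-organism screen. The compounds came from a 10,000-member diverse Life Chemicals library that had been filtered for drug-likeness and reactive groups. Previously published standard procedures were followed, with a reference drug as positive control, and potency is reported as IC50.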

Onchocerca ochengi = experiment: WHO-TDR: Onchocerciasis; assay type: functional; parameters: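 at 12.5 µM on microfilariae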
Method in brief: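 Whole-organism screen of a 10,000-compound diverse library from Life Chemicals, filtered for drug-likeness and reactive groups, against microfilariae of Onchocerca ochengi or Onchocerca lienalis, used as animal-pathogen stand-ins for the human parasite. The assay followed previously published standard procedures, with reference drugs as positive controls. Activity is reported as percent inhibition and as IC50.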

Structure (SMILES) | IC50 (Plasmodium falciparum K1) [µg/mL] | IC50 [1] [µg/mL] | % Inhibition (Schistosoma mansoni) [%] | IC50 [2] [µg/mL] | % Inhibition (Brugia malayi) [%] | IC50 (Leishmania infantum) [µg/mL] | IC50 (Trypanosoma cruzi) [µg/mL] | % Inhibition (Onchocerca ochengi) [%]
O=C(CC(c1ccccc1)c1ccccc1)NCCCn1nc(-c2ccncc2)ccc1=O | 5.95 (≈ 13.6 µM) | > 13.2 | 0 | 7.53 (≈ 17.2 µM) | 0 | > 13.2 | 5.91 (≈ 13.5 µM) | 100
COc1ccc(C(=O)C2C(=O)N(c3ccccc3)N=C2C)c(OC)c1 (stereo unspecified) | > 10.2 | > 10.2 | 0 | > 10.2 | 0 | > 10.2 | > 10.2 | 100
CCn1nc(C)cc1C(=O)N1CCN(c2nc3c(C)ccc(C)c3s2)CC1 | > 11.5 | > 11.5 | 16.7 | > 11.5 | 0 | > 11.5 | > 11.5 | 100
COc1ccccc1C(=O)N1CCN(c2nccn2-c2ccccc2F)CC1 | > 12.5 | > 12.5 | 25 | > 12.5 | 0 | > 12.5 | > 12.5 | 100
O=C(c1ccc(C(F)(F)F)cc1)N1CCN(c2ccc(Nc3cccnc3)nn2)CC1 | > 12.9 | 7.94 (≈ 18.5 µM) | 0 | > 12.9 | 25 | > 12.9 | 3.43 (≈ 8.02 µM) | 100
CCOC(=O)c1sc(NC(=O)C2CCCCN2S(C)(=O)=O)cc1C (stereo unspecified) | > 11.2 | > 11.2 | 0 | 3.82 (≈ 10.2 µM) | 0 | > 11.2 | 3.69 (≈ 9.86 µM) | 100
O=c1ccc(-c2ccncc2)nn1CCNS(=O)(=O)c1ccc2c(c1)CCCC2 | > 12.3 | > 12.3 | 0 | > 12.3 | 0 | > 12.3 | > 12.3 | 100
O=S(=O)(CCCOc1ccc2c(c1)OCO2)NC1CCN(Cc2ccccc2)CC1 | > 13 | > 13 | 16.7 | 8.57 (≈ 19.8 µM) | 0 | > 13 | 13 (≈ 30 µM) | 100
CC(C)(C)n1ncc2c(=O)n(CCC(=O)NCc3ccccc3Cl)cnc21 | > 11.6 | > 11.6 | 100 | > 11.6 | 20 | > 11.6 | > 11.6 | 0
O=C(C1CCN(S(=O)(=O)c2cccs2)CC1)N(Cc1cccnc1)c1nc2c(F)cc(F)cc2s1 | > 16 | > 10.9 | 0 | > 16 | 25 | > 16 | 0.535 (≈ 1 µM) | 0
Cc1ccc(Cn2c(CO)cnc2SCC(=O)Nc2cccc3ccccc23)cc1 | > 12.5 | > 12.5 | 0 | > 12.5 | 25 | > 12.5 | > 12.5 | 100
O=C(CCn1cnc2c(cnn2-c2ccccc2)c1=O)Nc1nccs1 | > 11 | > 11 | 100 | > 11 | 20 | 3.56 (≈ 9.71 µM) | > 11 | 0
CCn1ccnc1N1CCN(C(=O)c2cccc(OC)c2OC)CC1 | > 11.4 | > 11.4 | 8.3 | > 11.4 | 0 | 0.37 (≈ 1.07 µM) | > 11.4 | 0
O=S(=O)(c1ccc2ccccc2c1)N1CCN(c2ccc(Nc3cccnc3)nn2)CC1 | > 13.4 | > 13.4 | 0 | > 13.4 | 0 | 0.434 (≈ 0.972 µM) | > 13.4 | 0
Cc1ccc(S(=O)(=O)NCCNc2ccc(Nc3cccc(C)n3)nn2)c(C)c1 | > 12.4 | > 12.4 | 0 | 4.01 (≈ 9.71 µM) | 0 | 8.43 (≈ 20.4 µM) | 3.96 (≈ 9.61 µM) | 100
CS(=O)(=O)c1ccccc1C(=O)Nc1nc(-c2cc3ccccc3o2)cs1 | > 12 | 5.25 (≈ 13.2 µM) | 0 | 4.02 (≈ 10.1 µM) | 0 | > 12 | 4.3 (≈ 10.8 µM) | 100
Cc1ccnc(Nc2ccc(NCCNS(=O)(=O)c3cccc(Cl)c3)nn2)c1 | > 12.6 | > 12.6 | 0 | 4.02 (≈ 9.6 µM) | 0 | > 12.6 | > 12.6 | 100
COc1ccc(C)cc1S(=O)(=O)N1CCN(c2ccc(-c3cccs3)nn2)CC1 | > 12.9 | > 12.9 | 0 | > 12.9 | 0 | 0.418 (≈ 0.971 µM) | > 12.9 | 0
COc1ccc(C(CNS(=O)(=O)c2ccc(Cl)s2)N2CCOCC2)cc1 (stereo unspecified) | > 12.5 | > 12.5 | 0 | > 12.5 | 0 | > 12.5 | > 12.5 | 100
Cc1ccc(-n2ccnc2N2CCN(C(=O)c3ccc4ccccc4c3)CC2)cc1 | 4.25 (≈ 10.7 µM) | 2.65 (≈ 6.67 µM) | 8.3 | 4.21 (≈ 10.6 µM) | 0 | 2.56 (≈ 6.45 µM) | 2.67 (≈ 6.73 µM) | 100
Cc1cccc(Nc2ccc(NCCNC(=O)Nc3ccc(F)cc3)nn2)n1 | 8.36 (≈ 21.9 µM) | > 11.4 | 0 | > 11.4 | 0 | > 11.4 | > 11.4 | 100
Cc1n[nH]c(C)c1CCc1nc(-c2ccc(Cl)cc2)no1 | 1.14 (≈ 3.78 µM) | > 9.08 | 0 | 2.13 (≈ 7.03 µM) | 0 | > 9.08 | 1.8 (≈ 5.96 µM) | 100
